Results as given in ChEMBL document CHEMBL3414473.
Blank lines part the entries; values can stand above or below the molecule they belong to. The source made the active and inactive calls. The rule behind the calls is not given here.

What was measured:
[1] = target: RAC-alpha serine/threonine-protein kinase (Homo sapiens, UniProt P31749); experiment: Binding affinity to GST-tagged PH domain of AKT (unknown origin) by surface Plasmon resonance spectroscopy
Outline: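 SPR: GST-tagged PH domain fusion protein immobilized on CM5 chip by amine coupling to about 17000 RU. Analyte injected at 1–20 µM at 30 µL/min; DMSO in samples and running buffer ≤1% (v/v). Kd obtained from sensorgram fitting.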

LNCaP [2] = experiment: Antiproliferative activity against human LNCAP cells assessed as suppression of cell viability after 24 hrs by MTT assay; type: functional, cell-based
Outline: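 LNCaP cells seeded at 5000/well on poly-L-lysine-coated plates in 10% FBS; 24 h later exposed to agents in serum-free medium for 24 h. Viability expressed as percent of vehicle control; IC50 derived.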

PC-3 [3] = experiment: In vivo antitumor efficacy in human PC3 cells xenografted athymic nude mouse assessed as decrease in phosphorylation of IKK in tumor at 100 mg/kg, po for 21 days relative to vehicle treated control; type: functional, organism-based; design: dose 100 mg/kg
Outline: (§1)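 Athymic nude mice given PC-3 cells sc (1 × 10⁶ per mouse); at about 50 mm³, randomized (n = 7) and dosed once daily for 21 days either ip at 50 mg/kg (vehicle saline/PEG400/DMSO/Tween 80, 65:20:10:5) or by oral gavage at 100 mg/kg (vehicle 0.5% methylcellulose/0.1% Tween 80 in water). Tumor volume measured weekly by calipers (width² × length × 0.52); phospho-proteins checked by Western blotting of tumor lysates.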

[4] = target: T1, PH domain leucine-rich repeat-containing protein phosphatase 1 (Homo sapiens, UniProt O60346); experiment: Inhibition of PHLPP1-mediated reduction in phosphorylation of MDM2 in human LNCAP cells after 24 hrs by Western blot analysis; type: cell-based
T1 sequence (O60346 whole entry, the tested form may be a part): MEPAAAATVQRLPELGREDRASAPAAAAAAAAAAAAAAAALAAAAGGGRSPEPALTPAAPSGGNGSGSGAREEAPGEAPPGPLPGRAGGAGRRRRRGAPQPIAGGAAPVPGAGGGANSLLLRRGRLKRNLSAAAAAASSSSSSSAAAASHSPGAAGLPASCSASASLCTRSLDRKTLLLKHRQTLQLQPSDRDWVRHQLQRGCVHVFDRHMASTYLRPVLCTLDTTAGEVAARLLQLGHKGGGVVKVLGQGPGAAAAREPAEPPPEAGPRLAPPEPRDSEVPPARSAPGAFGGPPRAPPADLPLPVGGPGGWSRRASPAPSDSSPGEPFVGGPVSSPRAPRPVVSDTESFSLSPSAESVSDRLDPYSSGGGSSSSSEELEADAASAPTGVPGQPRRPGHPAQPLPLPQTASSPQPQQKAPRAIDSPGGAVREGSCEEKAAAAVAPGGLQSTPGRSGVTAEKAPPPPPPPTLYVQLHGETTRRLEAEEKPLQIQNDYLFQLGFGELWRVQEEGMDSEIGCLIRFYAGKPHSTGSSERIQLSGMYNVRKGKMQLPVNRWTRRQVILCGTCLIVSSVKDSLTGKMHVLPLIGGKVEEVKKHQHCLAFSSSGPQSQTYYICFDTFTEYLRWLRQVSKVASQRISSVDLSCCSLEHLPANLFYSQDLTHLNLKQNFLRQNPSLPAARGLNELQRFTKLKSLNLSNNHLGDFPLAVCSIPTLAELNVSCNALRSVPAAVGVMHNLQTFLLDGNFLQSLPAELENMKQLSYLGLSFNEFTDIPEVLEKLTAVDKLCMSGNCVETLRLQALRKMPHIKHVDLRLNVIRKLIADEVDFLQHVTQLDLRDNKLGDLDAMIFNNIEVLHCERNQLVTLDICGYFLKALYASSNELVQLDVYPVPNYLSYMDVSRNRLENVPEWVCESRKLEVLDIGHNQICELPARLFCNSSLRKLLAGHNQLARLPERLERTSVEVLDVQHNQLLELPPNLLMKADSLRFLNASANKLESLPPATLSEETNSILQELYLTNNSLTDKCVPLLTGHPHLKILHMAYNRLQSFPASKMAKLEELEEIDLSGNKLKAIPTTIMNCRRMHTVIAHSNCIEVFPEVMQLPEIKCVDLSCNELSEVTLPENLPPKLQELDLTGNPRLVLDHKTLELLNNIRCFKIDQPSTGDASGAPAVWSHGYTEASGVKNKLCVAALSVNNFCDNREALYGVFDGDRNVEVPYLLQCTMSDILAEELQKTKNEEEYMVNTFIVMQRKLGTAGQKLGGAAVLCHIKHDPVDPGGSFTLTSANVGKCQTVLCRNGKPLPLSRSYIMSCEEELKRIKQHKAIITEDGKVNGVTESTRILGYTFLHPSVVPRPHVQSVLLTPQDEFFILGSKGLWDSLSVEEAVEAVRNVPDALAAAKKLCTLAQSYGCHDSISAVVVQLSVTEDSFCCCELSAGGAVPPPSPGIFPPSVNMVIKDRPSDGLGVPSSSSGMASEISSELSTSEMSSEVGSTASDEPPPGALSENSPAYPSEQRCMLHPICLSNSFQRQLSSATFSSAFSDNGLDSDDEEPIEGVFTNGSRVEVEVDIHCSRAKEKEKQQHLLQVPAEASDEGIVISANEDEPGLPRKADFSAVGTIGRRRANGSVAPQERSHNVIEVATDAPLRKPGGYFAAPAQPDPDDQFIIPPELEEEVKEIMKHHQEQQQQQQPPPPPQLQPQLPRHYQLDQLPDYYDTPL
Outline: (§2)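 LNCaP or PC-3 cells treated at various concentrations for 24 h in serum-free medium. Lysed in SDS buffer (50 mM Tris pH 8, 10 mM EDTA, 1% SDS, protease inhibitors); equal protein run on SDS-PAGE and transferred to nitrocellulose. Primary antibodies 1:1000 overnight at 4 °C, HRP secondary 1:2000; detected by ECL.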

[5] = target: T1, PH domain leucine-rich repeat-containing protein phosphatase 1; experiment: Inhibition of PHLPP1-mediated reduction in phosphorylation of Akt at Thr308 in human LNCAP cells after 24 hrs by Western blot analysis; type: cell-based; outline: as §2
[6] = target: T1, PH domain leucine-rich repeat-containing protein phosphatase 1; experiment: Inhibition of PHLPP1-mediated reduction in phosphorylation of Akt at Thr308 in human PC3 cells after 24 hrs by Western blot analysis; type: cell-based; conditions: PC-3; outline: as §2
PC-3 [7] = experiment: In vivo antitumor efficacy in human PC3 cells xenografted athymic nude mouse assessed as decrease in phosphorylation of MDM2 in tumor at 100 mg/kg, po for 21 days relative to vehicle treated control; type: functional, organism-based; design: dose 100 mg/kg; outline: as §1
PC-3 [8] = experiment: In vivo antitumor efficacy in human PC3 cells xenografted athymic nude mouse assessed as decrease in phosphorylation of Akt at Ser473 in tumor at 100 mg/kg, po for 21 days relative to vehicle treated control; type: functional, organism-based; design: dose 100 mg/kg; outline: as §1
PC-3 [9] = experiment: In vivo antitumor efficacy in human PC3 cells xenografted athymic nude mouse assessed as decrease in phosphorylation of Akt at Thr308 in tumor at 100 mg/kg, po for 21 days relative to vehicle treated control; type: functional, organism-based; design: dose 100 mg/kg; outline: as §1
PrEC = experiment: Antiproliferative activity against human PrEC cells assessed as suppression of cell viability after 24 hrs by MTT assay in serum free medium; type: cell-based
[10] = target: T1, PH domain leucine-rich repeat-containing protein phosphatase 1; experiment: Inhibition of PHLPP1-mediated reduction in phosphorylation of Akt at Ser473 in human LNCAP cells after 24 hrs by Western blot analysis; type: cell-based; outline: as §2
[11] = target: T1, PH domain leucine-rich repeat-containing protein phosphatase 1; experiment: Inhibition of PHLPP1-mediated reduction in phosphorylation of Akt at Ser473 in human PC3 cells after 24 hrs by Western blot analysis; type: cell-based; conditions: PC-3; outline: as §2
LNCaP [12] = experiment: Induction of PHLPP1 localization to human LNCAP cell membrane at 10 uM after 24 hrs by immunofluorescence staining analysis; type: functional, cell-based
Outline: (§3)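 LNCaP cells on poly-L-lysine-coated surfaces, treated in serum-free medium for 24 h. Fixed in 4% formaldehyde, permeabilized with 0.1% Triton X-100, blocked in 1% FBS, primary antibody (1:300) overnight, then Alexa Fluor secondary 2 h; DAPI nuclei; confocal imaging with cross-sectional fluorescence intensity analysis.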

[13] = target: T1, PH domain leucine-rich repeat-containing protein phosphatase 1; experiment: Inhibition of PHLPP1-mediated reduction in phosphorylation of IKK in human PC3 cells after 24 hrs by Western blot analysis; type: cell-based; conditions: PC-3; outline: as §2
[14] = target: T1, PH domain leucine-rich repeat-containing protein phosphatase 1; experiment: Inhibition of PHLPP1-mediated reduction in phosphorylation of IKK in human LNCAP cells after 24 hrs by Western blot analysis; type: cell-based; outline: as §2
[15] = target: T1, PH domain leucine-rich repeat-containing protein phosphatase 1; experiment: Inhibition of PHLPP1-mediated reduction in phosphorylation of MDM2 in human PC3 cells after 24 hrs by Western blot analysis; type: cell-based; conditions: PC-3; outline: as §2
PC-3 [16] = experiment: In vivo antitumor efficacy in human PC3 cells xenografted athymic nude mouse assessed as inhibition of tumor growth at 100 mg/kg, po for 21 days relative to vehicle treated control; type: functional, organism-based; design: dose 100 mg/kg; outline: as §1
LNCaP [17] = experiment: Induction of Akt localization to human LNCAP cell membrane at 10 uM after 24 hrs by immunofluorescence staining analysis; type: functional, cell-based; outline: as §3
LNCaP [18] = experiment: Induction of Akt-PHLPP1 complex to human LNCAP cell membrane after 24 hrs by immunofluorescence staining analysis; type: functional, cell-based
PC-3 [19] = experiment: In vivo antitumor efficacy in human PC3 cells xenografted athymic nude mouse assessed as inhibition of tumor growth at 50 mg/kg, ip for 21 days relative to vehicle treated control; type: functional, organism-based; design: dose 50 mg/kg; outline: as §1

Sequence of RAC-alpha serine/threonine-protein kinase (P31749 whole entry, the tested form may be a part): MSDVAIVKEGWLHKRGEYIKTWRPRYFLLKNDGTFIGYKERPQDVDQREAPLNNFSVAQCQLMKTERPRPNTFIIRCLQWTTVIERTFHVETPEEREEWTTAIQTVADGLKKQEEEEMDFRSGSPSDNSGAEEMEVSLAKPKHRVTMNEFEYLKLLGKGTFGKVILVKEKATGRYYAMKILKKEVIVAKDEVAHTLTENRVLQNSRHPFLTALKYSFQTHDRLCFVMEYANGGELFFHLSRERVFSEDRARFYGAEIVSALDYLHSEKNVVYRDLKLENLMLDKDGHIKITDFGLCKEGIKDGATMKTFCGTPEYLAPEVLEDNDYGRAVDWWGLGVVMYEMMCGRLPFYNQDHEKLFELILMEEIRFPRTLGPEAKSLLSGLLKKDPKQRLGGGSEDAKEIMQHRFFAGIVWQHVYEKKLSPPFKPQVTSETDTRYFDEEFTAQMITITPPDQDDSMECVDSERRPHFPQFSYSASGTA

Kd [1]: 410 nM
SMILES: Cc1c(O)cc2c(c1C)OC(C)(CCCC(C)C)CC2=O (centres undefined)

Kd [1]: 390 nM | IC50 (LNCaP [2]): 8000 nM
SMILES: CC(C)CCCC1(C)CCc2cc(O)cc(Br)c2O1 (centres undefined)

Kd [1]: 520 nM
SMILES: Cc1c(O)cc2c(c1C)OC(C)(CCCC(C)C)CC2 (racemic)

inhibition [4]: Dose-dependent effect | inhibition [5]: inactive | inhibition [6]: inactive | inhibition [10]: Dose-dependent effect | inhibition [11]: Dose-dependent effect | inhibition [13]: Dose-dependent effect | inhibition [14]: Dose-dependent effect | inhibition [15]: Dose-dependent effect
SMILES: Cc1c(O)cc2c(c1C)O[C@](C)(CCCC(C)C)CC2
Activity (PC-3 [3]): inactive | Activity (PC-3 [7]): inactive | Activity (PC-3 [8]): inactive | inhibition (PC-3 [9]): inactive | Activity (PrEC): Non-toxic | Activity (LNCaP [12]): Active | Activity (PC-3 [16]): inactive | Activity (LNCaP [17]): Active | Activity (LNCaP [18]): Dose-dependent effect | Activity (PC-3 [19]): Active

SMILES: CC(C)CCCC1(C)CCc2c(O)cccc2O1 (centres undefined)
Kd [1]: 340 nM | IC50 (LNCaP [2]): 11000 nM

Kd [1]: 1180 nM | IC50 (LNCaP [2]): 27000 nM
SMILES: CC(C)CCCC1(C)CCc2cc(O)cc(O)c2O1 (centres undefined)

Kd [1]: 210 nM | IC50 (LNCaP [2]): > 30000 nM
SMILES: CC(C)CCCC1(C)CCc2cc(N)ccc2O1 (centres undefined)

Kd [1]: 1880 nM | IC50 (LNCaP [2]): 26000 nM
SMILES: COc1cc(O)cc2c1OC(C)(CCCC(C)C)CC2 (centres undefined)

Kd [1]: 320 nM | IC50 (LNCaP [2]): 18000 nM
SMILES: Cc1cc(O)cc2c1OC(C)(CCCC(C)C)CC2=O (centres undefined)

Kd [1]: 450 nM | IC50 (LNCaP [2]): 8000 nM
SMILES: CC(C)CCCC1(C)CCc2cc(O)cc(C(F)(F)F)c2O1 (centres undefined)
